Test results as given in ChEMBL document CHEMBL3745673, “Synthesis, antimycobacterial screening and ligand-based molecular docking studies on novel pyrrole derivatives bearing pyrazoline, isoxazole and phenyl thiourea moieties” (Eur J Med Chem, 2016).
Values after ≈ are worked out from the molar mass of the structure shown.

System: Mycobacterium tuberculosis
Assay: Antitubercular activity against multi drug resistant Mycobacterium tuberculosis H37Rv after 5 days by microplate alamar blue assay
Format: functional
Conditions: 120 h
Summary of the method: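 Middlebrook 7H9 broth with compounds serially diluted on the plate over ten concentrations from 0.2 to 100. Sealed plates incubated 5 days at 37°C, then a fresh 1:1 mix of Alamar Blue and 10% Tween 80 was added for a further 24 h. Blue wells were scored as no growth and pink wells as growth.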

Structure (SMILES)	MIC [µg/mL]
COc1ccc(/C=C/C(=O)c2ccc(-n3cccc3)cc2)cc1	12.5 (≈ 41.2 µM)
COc1cc(C2CC(c3cccc([N+](=O)[O-])c3)=NN2C(C)=O)cc(OC)c1OC (centres undefined)	12.5 (≈ 31.3 µM)
CC(=O)Nc1ccc(O)c(C2CC(c3ccc(Cl)cc3)=NN2C(=O)c2ccncc2)c1 (centres undefined)	3.12 (≈ 7.17 µM)
COc1ccc(C2CC(c3ccc(-n4cccc4)cc3)=NN2C(C)=O)cc1OC (centres undefined)	12.5 (≈ 32.1 µM)
Clc1ccc(-c2cc(-c3ccc(-n4cccc4)cc3)on2)cc1	50 (≈ 156 µM)
Clc1cccc(Cl)c1-c1cc(-c2ccc(-n3cccc3)cc2)on1	100 (≈ 282 µM)
Cc1ccc(NC(=S)Nc2ccccc2-n2c(C)ccc2C)cc1	50 (≈ 149 µM)
Brc1ccccc1-c1cc(-c2ccc(-n3cccc3)cc2)on1	100 (≈ 274 µM)
Clc1cccc(-c2cc(-c3ccc(-n4cccc4)cc3)on2)c1Cl	25 (≈ 70.4 µM)
CC(=O)N1N=C(c2ccc(-n3cccc3)cc2)CC1c1ccc(Cl)cc1Cl (centres undefined)	25 (≈ 62.8 µM)
O=C(/C=C/c1ccccc1Cl)c1ccc(-n2cccc2)cc1	25 (≈ 81.2 µM)
Cc1ccc(C)n1-c1ccccc1NC(=S)Nc1ccc(Cl)c(Cl)c1	6.25 (≈ 16 µM)
CC(=O)N1N=C(c2ccc(-n3cccc3)cc2)CC1c1ccc(Cl)cc1 (centres undefined)	25 (≈ 68.7 µM)
Brc1cccc(-c2cc(-c3ccc(-n4cccc4)cc3)on2)c1	50 (≈ 137 µM)
Fc1ccc(-c2cc(-c3ccc(-n4cccc4)cc3)on2)cc1	12.5 (≈ 41.1 µM)
O=C(/C=C/c1ccccc1)c1ccc(-n2cccc2)cc1	50 (≈ 183 µM)
O=C(/C=C/c1ccc(Cl)cc1Cl)c1ccc(-n2cccc2)cc1	25 (≈ 73.1 µM)
CC(=O)N1N=C(c2ccc(-n3cccc3)cc2)CC1c1ccccc1 (centres undefined)	25 (≈ 75.9 µM)
Cc1ccc(C)n1-c1ccccc1NC(=S)Nc1ccccc1Br	50 (≈ 125 µM)
Clc1ccc(-c2cc(-c3ccc(-n4cccc4)cc3)on2)c(Cl)c1	50 (≈ 141 µM)

Structure (SMILES)	MIC [µg/mL]
Clc1ccccc1-c1cc(-c2ccc(-n3cccc3)cc2)on1	25 (≈ 77.9 µM)
CC(C)c1ccc(/C=C/C(=O)c2ccc(-n3cccc3)cc2)cc1	12.5 (≈ 39.6 µM)
Cc1ccc(C)n1-c1ccccc1NC(=S)Nc1ccc(F)cc1	1.6 (≈ 4.71 µM)
COc1cccc(C2CC(c3ccc(-n4cccc4)cc3)=NN2C(C)=O)c1 (centres undefined)	6.25 (≈ 17.4 µM)
CC(=O)N1N=C(c2ccc(-n3cccc3)cc2)CC1c1ccccc1Br (centres undefined)	100 (≈ 245 µM)
CC(=O)N1N=C(c2ccc(-n3cccc3)cc2)CC1c1c(Cl)cccc1Cl (centres undefined)	25 (≈ 62.8 µM)
O=C(/C=C/c1ccccc1O)c1ccc(-n2cccc2)cc1	25 (≈ 86.4 µM)
Cc1ccc(C)n1-c1ccccc1NC(=S)Nc1ccccc1	50 (≈ 156 µM)
NC(=S)N1N=C(C/N=N/NC(=O)c2cccnc2)CC1c1ccccc1 (centres undefined)	1.25 (≈ 3.4 µM)
O=C(/C=C/c1cccc(Cl)c1Cl)c1ccc(-n2cccc2)cc1	25 (≈ 73.1 µM)
c1coc(-c2cc(-c3ccc(-n4cccc4)cc3)on2)c1	25 (≈ 90.5 µM)
CC(=O)N1N=C(c2ccc(-n3cccc3)cc2)CC1c1ccco1 (centres undefined)	25 (≈ 78.3 µM)
O=C(/C=C/c1cccc(Oc2ccccc2)c1)c1ccc(-n2cccc2)cc1	25 (≈ 68.4 µM)
Cc1ccc(C)n1-c1ccccc1NC(=S)Nc1ccc(Cl)cc1	50 (≈ 140 µM)
CC(=O)N1N=C(c2ccc(-n3cccc3)cc2)CC1c1ccccc1Cl (centres undefined)	25 (≈ 68.7 µM)
COc1ccc(-c2cc(-c3ccc(-n4cccc4)cc3)on2)cc1OC	12.5 (≈ 36.1 µM)
c1ccc(-c2cc(-c3ccc(-n4cccc4)cc3)on2)cc1	100 (≈ 349 µM)
Cc1ccc(-c2cc(-c3ccc(-n4cccc4)cc3)on2)cc1	12.5 (≈ 41.6 µM)
COc1ccc(C2CC(c3ccc(-n4cccc4)cc3)=NN2C(C)=O)c(OC)c1 (centres undefined)	6.25 (≈ 16 µM)
Cc1ccc(C)n1-c1ccccc1NC(=S)Nc1ccc([N+](=O)[O-])cc1	50 (≈ 136 µM)

Structure (SMILES)	MIC [µg/mL]
O=C(/C=C/c1c(Cl)cccc1Cl)c1ccc(-n2cccc2)cc1	25 (≈ 73.1 µM)
O=C(/C=C/c1cccc(Br)c1)c1ccc(-n2cccc2)cc1	100 (≈ 284 µM)
CC(=O)N1N=C(c2ccc(-n3cccc3)cc2)CC1c1cccc(Cl)c1Cl (centres undefined)	25 (≈ 62.8 µM)
O=C(/C=C/c1ccccc1Br)c1ccc(-n2cccc2)cc1	50 (≈ 142 µM)
CC(=O)N1N=C(c2ccc(-n3cccc3)cc2)CC1c1ccc(F)cc1 (centres undefined)	12.5 (≈ 36 µM)
O=C(/C=C/c1ccco1)c1ccc(-n2cccc2)cc1	50 (≈ 190 µM)
COc1cccc(/C=C/C(=O)c2ccc(-n3cccc3)cc2)c1	25 (≈ 82.4 µM)
Cc1ccc(C)n1-c1ccccc1NC(=S)Nc1cccc(Cl)c1	50 (≈ 140 µM)
O=C(/C=C/c1ccc(F)cc1)c1ccc(-n2cccc2)cc1	12.5 (≈ 42.9 µM)
CC(=O)N1N=C(c2ccc(-n3cccc3)cc2)CC1c1cccc(Br)c1 (centres undefined)	50 (≈ 122 µM)
CC(=O)N1N=C(c2ccc(-n3cccc3)cc2)CC1c1ccc(C)cc1 (centres undefined)	6.25 (≈ 18.2 µM)
Cc1ccc(C)n1-c1ccccc1NC(=S)Nc1cccc(Br)c1	50 (≈ 125 µM)
c1ccc(Oc2cccc(-c3cc(-c4ccc(-n5cccc5)cc4)on3)c2)cc1	12.5 (≈ 33 µM)
COc1ccc(/C=C/C(=O)c2ccc(-n3cccc3)cc2)cc1OC	25 (≈ 75 µM)
CC(=O)N1N=C(c2ccc(-n3cccc3)cc2)CC1c1cccc(Oc2ccccc2)c1 (centres undefined)	12.5 (≈ 29.7 µM)
COc1ccccc1NC(=S)N1N=C(c2ccc(O)c(C)c2)CC1c1c(Cl)cccc1Cl (centres undefined)	1.66 (≈ 3.41 µM)
O=C(/C=C/c1ccc(Cl)cc1)c1ccc(-n2cccc2)cc1	50 (≈ 162 µM)
CC[C@@H](CO)NCCN[C@@H](CC)CO [ETHAMBUTOL]	0.5 (≈ 2.45 µM)
CO[C@H]1/C=C/O[C@@]2(C)Oc3c(C)c(O)c4c(O)c(c(/C=N/N5CCN(C)CC5)c(O)c4c3C2=O)NC(=O)/C(C)=C\C=C\[C@H](C)[C@H](O)[C@@H](C)[C@@H](O)[C@@H](C)[C@H](OC(C)=O)[C@@H]1C [RIFAMPIN]	0.4 (≈ 0.486 µM)
